Screening results deposited in PubChem by Johns Hopkins Ion Channel Center.
Rows were chosen to be rich in hits. Some 2.3% of all compounds tested hit in one or more screens of this group.
TRPC4 block = inhibitors of mouse TRPC4 channel, primary screen, Fluo4 calcium, HEK293 TRPC4beta/mu-opioid cells; Short transient receptor potential channel 4 (Mus musculus), Q9QUQ5; DAMGO-evoked Fluo4 calcium flux; hits give low values; B-score at 10 µM; hit rate 0.39% among 300,000; AID 2247, 2010;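 active = B-score over 3 SD under the library average, no early fluorescence shift, positive overall ratio signal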
Target sequence (Q9QUQ5 whole entry, looked up): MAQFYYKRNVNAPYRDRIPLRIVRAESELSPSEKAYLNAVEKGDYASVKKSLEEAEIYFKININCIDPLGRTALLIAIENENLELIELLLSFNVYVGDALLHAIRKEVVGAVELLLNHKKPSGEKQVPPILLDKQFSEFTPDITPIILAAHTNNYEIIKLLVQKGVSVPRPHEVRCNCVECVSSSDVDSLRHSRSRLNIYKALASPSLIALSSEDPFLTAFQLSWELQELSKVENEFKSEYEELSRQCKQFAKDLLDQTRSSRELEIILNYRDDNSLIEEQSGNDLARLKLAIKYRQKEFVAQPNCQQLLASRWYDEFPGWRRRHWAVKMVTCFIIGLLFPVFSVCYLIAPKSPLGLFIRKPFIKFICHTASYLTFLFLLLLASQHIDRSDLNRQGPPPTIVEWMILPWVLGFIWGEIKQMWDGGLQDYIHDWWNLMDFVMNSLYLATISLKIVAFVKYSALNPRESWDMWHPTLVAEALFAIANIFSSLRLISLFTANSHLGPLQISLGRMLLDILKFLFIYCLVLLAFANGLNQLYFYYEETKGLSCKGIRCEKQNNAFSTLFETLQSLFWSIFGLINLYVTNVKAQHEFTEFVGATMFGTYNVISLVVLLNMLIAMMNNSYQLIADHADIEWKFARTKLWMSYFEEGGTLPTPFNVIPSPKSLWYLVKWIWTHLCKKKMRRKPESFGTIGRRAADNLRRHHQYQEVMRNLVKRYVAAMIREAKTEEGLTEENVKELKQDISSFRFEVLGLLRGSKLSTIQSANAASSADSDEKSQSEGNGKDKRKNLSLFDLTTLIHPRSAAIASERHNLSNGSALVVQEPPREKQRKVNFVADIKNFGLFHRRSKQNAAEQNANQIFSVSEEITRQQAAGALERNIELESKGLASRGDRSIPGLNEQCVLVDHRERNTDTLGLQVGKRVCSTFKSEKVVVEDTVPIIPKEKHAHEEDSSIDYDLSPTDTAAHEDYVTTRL
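Assay system: Stable TRPC4beta/mu-opioid receptor HEK293 cells | Reagent: DAMGO in two steps, submaximal then maximal | Compound dosing: Single concentration per test compound | Signal: Fluo4 Ca2+ flux fluorescence | Evaluation: Per-well B score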
TRPC4 PAM = positive allosteric modulators of TRPC4, primary screen, cell-based, mouse TRPC4beta, HEK293 mu-opioid, Fluo-4 calcium. Short transient receptor potential channel 4 (Mus musculus), Q9QUQ5. DAMGO EC20, Fluo-4 Ca2+ flux; hits give high values. B-score at 10 µM. hit rate 0.42% among 310,000;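 active = B-score of calcium response area above 5 SD of library B-scores, with initial fluorescence ratio within 5 SD of library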
TRPC6 inhibitor = mouse TRPC6 channel inhibitors, primary screen, cell-based, HEK293, membrane potential dye. Short transient receptor potential channel 6 (Mus musculus), Q61143. B-score at 10 µM. ACh-evoked depolarization; hits give low values. hit rate 1.1% among 310,000;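 active = B-score under library mean minus 3 SD, initial fluorescence not abnormally high, positive integrated signal ratio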;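 also: B-score derived from integrated fluorescence ratio over the kinetic read; more negative B-score means stronger inhibition of depolarization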
TRPC4 agonist = activators of mouse TRPC4 channel, primary screen, Fluo4 calcium, HEK293 TRPC4beta/mu-opioid cells. Short transient receptor potential channel 4 (Mus musculus), Q9QUQ5. Fluo4 calcium fluorescence; hits give high values. B-score at 10 µM. hit rate 0.49% among 310,000;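 active = B-score above 5 SD of library B-scores, and initial fluorescence ratio not above library mean plus 5 SD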;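 also: positive B-score marks a calcium rise read as TRPC4 activation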
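Assay system – TRPC4beta and mu-opioid receptor HEK293 stable cells · Measured by – Fluo4 fluorescence, kinetic · Schedule – dye loading 45 min room temperature, 110 s kinetic read · Read-out – B-scored integrated calcium fluorescence ratio · Controls – buffer and maximal DAMGO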
TRPC6 act = mouse TRPC6 channel activators, primary screen, cell-based, HEK293, membrane potential dye; HEK293-TRPC6 membrane potential dye fluorescence; hits give high values; B-score at 10 µM; hit rate 0.13% among 310,000;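 active = B-score of the integrated fluorescence ratio above library mean plus 3 SD, and starting fluorescence ratio within library mean plus 5 SD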;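 also: higher score means more depolarization so channel activation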
TRPC4 spec 2 = second selectivity test of TRPC6 inhibitors: effect on mouse TRPC4 | shares compounds with TRPC6 inhibitor | HEK293 TRPC4/MOR, membrane potential dye fluorescence; channel activated by saturating DAMGO dose | inhibition, % at 10 µM | hit rate 42% among 920;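 active = compounds whose fluorescence signal differed from control wells by over 3 SD, either direction, in both duplicate plates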
TRPC4 spec = mouse TRPC4 modulation by TRPC6 hits, confirmation, selectivity assay for TRPC6 inhibitor project, cell-based, HEK293 TRPC4/mu-opioid, membrane potential dye; shares compounds with TRPC6 inhibitor; hit rate 61% among 920; activity change, negative = inhibition, % at 10 µM; membrane potential fluorescence;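 active = rise or fall in signal beyond 3 SD of buffer-only wells in both replicate plates, either sign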;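 also: integrated kinetic ratio of fluorescence range over baseline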
HEK293 MPD ctr 2-1 = nonspecific membrane potential effects, parental HEK293, confirmation, counter-screen for TRPC6 inhibitor project, cell-based, second counter screen. AID 2779, 2010. hit rate 31% among 920. parental HEK293 membrane potential dye fluorescence; maximal acetylcholine challenge after compound addition. shares compounds with TRPC6 inhibitor. signal change vs control, % at 10 µM;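 active = membrane potential signal moving either way by over 3 SD of the maximum-effect control, in both duplicate plates, meaning non-specific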
HEK293 MPD ctr-1 = membrane potential modulation in parental HEK293, confirmation, counter-screen for TRPC6 inhibitor project, cell-based; membrane potential signal change, % at 10 µM; shares compounds with TRPC6 inhibitor; parental HEK293 membrane potential dye fluorescence; hit rate 60% among 920;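 active = membrane potential signal shifting up or down by more than 3 SD of buffer-only wells, on both duplicate plates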
HEK293 MPD ctr-2 = parental HEK293 membrane potential modulation, confirmation, counter-screen for TRPC6 modulator project, cell-based; membrane potential signal change, % at 10 µM; AID 488924, 2010; membrane potential dye fluorescence; shares compounds with TRPC6 inhibitor; hit rate 51% among 2,400;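 active = membrane potential signal moves up or down beyond 5 SD from buffer-only wells, on both duplicate plates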
HEK293 MPD ctr 2-2 = second check of TRPC6 modulator effects in parental HEK293 cells; shares compounds with TRPC6 inhibitor; membrane potential dye fluorescence; after compound, maximal acetylcholine stimulation; inhibition, % at 10 µM; hit rate 14% among 2,400;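 active = membrane potential signal drops by more than 5 SD from the mean control signal, in both duplicate plates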
TRPC4 ctr mod = TRPC4 modulation by TRPC6 hit compounds, confirmation, selectivity assay for TRPC6 modulator project, cell-based, HEK293 TRPC4/mu-opioid, membrane potential dye, mouse. AID 488927, 2010. hit rate 69% among 2,400. shares compounds with TRPC6 inhibitor. percent change from control (negative = decrease, positive = increase), % at 10 µM. membrane potential fluorescence;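 active = membrane potential signal moved up or down beyond 5 SD of buffer control wells, in both duplicate plates, actives on both sides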
TRPC4 ctr inh 2 = mouse TRPC4 off-target activity of TRPC6 modulators, second screen | shares compounds with TRPC6 inhibitor | HEK293 TRPC4/mu-opioid, membrane potential dye fluorescence; stimulated with maximal-effect DAMGO | inhibition, % at 10 µM | hit rate 55% among 2,400;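 active = drop in membrane potential signal beyond 5 SD of the control wells in both duplicate plates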;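 also: TRPC4 counter screen for TRPC6 hits run under conditions tuned for TRPC6 not TRPC4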
TRPC6 block conf = mouse TRPC6 channel inhibitors, confirmation, HEK293 cells, membrane potential dye, duplicate. inhibition, % at 10 µM. ACh-evoked depolarization. hit rate 43% among 3,300. shares compounds with TRPC6 inhibitor;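 active = fluorescence ratio falls more than 5 SD below the full-stimulation control mean, in both duplicate runs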;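 also: integrated fluorescence ratio of peak minus minimum over baseline after agonist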
TRPC6 act confirm = mouse TRPC6 channel activators, confirmation, HEK293 cells, membrane potential dye, duplicate | shares compounds with TRPC6 inhibitor | HEK293-TRPC6 membrane potential dye fluorescence, FDSS | activation, % at 10 µM | hit rate 11% among 2,800;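 active = ratio signal rise beyond 5 SD above unstimulated control wells' mean, seen in both duplicate runs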
Of the large screens only hits and unclear results are named; the others gave an inactive call (follow-up assays come after a bar, where shown).

Cn1cccc1/C=C1\CCC/C(=C\c2cccn2C)C1=O	TRPC6 act 35 | HEK293 MPD ctr-2 261% | HEK293 MPD ctr 2-2 inactive | TRPC4 ctr mod 98% | TRPC4 ctr inh 2 inactive | TRPC6 block conf inactive | TRPC6 act confirm 66%
CCOC(=O)c1c(NC(C)=O)sc2c1CCN(Cc1ccccc1)C2	TRPC6 inhibitor -5.3 | HEK293 MPD ctr-2 -198% | HEK293 MPD ctr 2-2 inactive | TRPC4 ctr mod -34% | TRPC4 ctr inh 2 39% | TRPC6 block conf inactive | TRPC6 act confirm inactive
COC(C#CCCN(C)C)(c1ccccc1)c1ccccc1	TRPC6 inhibitor -6.48 | HEK293 MPD ctr-2 inactive | HEK293 MPD ctr 2-2 89.0% | TRPC4 ctr mod 14.0% | TRPC4 ctr inh 2 34.0% | TRPC6 block conf 79.0%
O=C1CSC(c2c(F)cccc2Cl)N1c1cccc(F)c1 (stereo unspecified)	TRPC6 inhibitor -5.1 | HEK293 MPD ctr-2 inactive | HEK293 MPD ctr 2-2 inactive | TRPC4 ctr mod 12% | TRPC4 ctr inh 2 inactive | TRPC6 block conf inactive | TRPC6 act confirm inactive
Cc1ccc(N2C(=O)CCSC23C(=O)Nc2ccccc23)cc1 (stereo unspecified)	TRPC6 inhibitor -6.66 | TRPC4 spec 2 inactive | TRPC4 spec inactive | HEK293 MPD ctr 2-1 inactive | HEK293 MPD ctr-1 inactive | TRPC6 block conf inactive | TRPC6 act confirm inactive
Cc1cc(C)cc(-n2c(C)cc(/C=N/NC(=O)CSc3ncccn3)c2C)c1	TRPC6 inhibitor -9.89 | TRPC4 spec 2 inactive | TRPC4 spec inactive | HEK293 MPD ctr 2-1 inactive | HEK293 MPD ctr-1 inactive | TRPC6 block conf inactive | TRPC6 act confirm inactive
CCn1c(C)[n+](Cc2ccccc2)c2ccc(Cl)cc21	none
O=C(COc1ccccc1)NC1CCCN(Cc2ccccc2F)C1 (stereo unspecified)	none
CC(C)(Oc1ccc(Cl)cc1)C(=O)NCC1CCCO1 (stereo unspecified)	none
FC(F)(F)c1cc(-c2ccccc2)nc(N2CCCCCC2)n1	none
Cn1c(/C=N/c2nc3ccccc3[nH]2)nc2ccccc21	none
CN(C)CCOC(=O)/C(=C/c1cn(C)c2ccccc12)NC(=O)c1ccccc1	TRPC6 inhibitor -7.7 | TRPC4 spec 2 inactive | TRPC4 spec inactive | HEK293 MPD ctr 2-1 inactive | HEK293 MPD ctr-1 inactive | TRPC6 block conf inactive | TRPC6 act confirm inactive
CCCCOc1ccc(CSC2=NCCN2)cc1[N+](=O)[O-]	none
CC(Sc1nnnn1-c1ccccc1)C(=O)Nc1ccccc1-c1ccccc1 (stereo unspecified)	none
CCN(C(=O)COC(=O)C1CCN(S(=O)(=O)c2ccc3c(c2)OCCO3)CC1)C1CCCCC1	none
CCc1ccc(NC(=O)c2ccc(NC(=O)C3CCCO3)cc2)cc1 (stereo unspecified)	none
COc1ccc(N2CCN(c3cc(C)nc4ccc(OC)cc34)CC2)cc1	TRPC6 inhibitor -5.64 | HEK293 MPD ctr-2 -228.5% | HEK293 MPD ctr 2-2 inactive | TRPC4 ctr mod -42.0% | TRPC4 ctr inh 2 65.0% | TRPC6 block conf 62.5% | TRPC6 act confirm inactive
COC(=O)C1Cc2c([nH]c3ccccc23)C2(CCN(Cc3ccccc3)CC2)N1 (stereo unspecified)	TRPC6 inhibitor -7.5 | TRPC4 spec 2 47% | TRPC4 spec 5.6% | HEK293 MPD ctr 2-1 248% | HEK293 MPD ctr-1 inactive | TRPC6 block conf inactive | TRPC6 act confirm inactive
COc1ccc(-c2nc3cnccn3c2Nc2ccc(C)cc2)cc1	TRPC6 inhibitor -6.18 | HEK293 MPD ctr-2 -70.5% | HEK293 MPD ctr 2-2 inactive | TRPC4 ctr mod -15.5% | TRPC4 ctr inh 2 83.5% | TRPC6 block conf 61.0% | TRPC6 act confirm inactive
O=C(Cn1nnc(-c2ccccc2)n1)c1ccccc1	none
Fc1ccc([C@@H]2CCNC[C@H]2COc2ccc3c(c2)OCO3)cc1	TRPC6 inhibitor -5.3, TRPC4 agonist 142 | TRPC4 spec 2 14% | TRPC4 spec 47% | HEK293 MPD ctr 2-1 inactive | HEK293 MPD ctr-1 0.5% | HEK293 MPD ctr-2 inactive | HEK293 MPD ctr 2-2 64% | TRPC4 ctr mod 39% | TRPC4 ctr inh 2 95% | TRPC6 block conf 72% | TRPC6 act confirm inactive
CN(C)/C=C/C(=O)c1ccn(S(=O)(=O)c2ccccc2)c1	none
Cc1cccc(NC(=O)CSc2nc3ccccc3nc2N2CCCC2)c1C	none
COc1ccc(CCNC(=O)c2cc3c(=O)n4cccc(C)c4nc3n(CCCN3CCOCC3)c2=N)cc1	none
CCN(CC)C(=O)N1c2ccccc2CC(N(CC)CC)c2ccccc21 (stereo unspecified)	TRPC6 inhibitor -5.2 | HEK293 MPD ctr-2 220% | HEK293 MPD ctr 2-2 inactive | TRPC4 ctr mod 39% | TRPC4 ctr inh 2 inactive | TRPC6 block conf inactive
CC(C)(C)c1ccc(S(=O)(=O)/N=C2\C=C(NS(=O)(=O)c3ccccc3)C(=O)c3ccccc32)cc1	TRPC6 inhibitor -6.1 | HEK293 MPD ctr-2 -153% | HEK293 MPD ctr 2-2 77% | TRPC4 ctr mod -30% | TRPC4 ctr inh 2 90% | TRPC6 block conf 81% | TRPC6 act confirm inactive
